Results as given in ChEMBL document CHEMBL5104202, “Structure-Uptake Relationship Studies of Oxazolidinones in Gram-Negative ESKAPE Pathogens” (J Med Chem, 2022).
Values after ≈ are worked out from the molar mass of the structure shown.

Legend:
Acinetobacter baumannii [1] = test: Antibacterial activity against efflux pump lacking Acinetobacter baumannii assessed as inhibition of bacterial growth; assay type: functional, organism-based
Acinetobacter baumannii [2] = test: Antibacterial activity against efflux pump lacking/recombinant OM pore producing Acinetobacter baumannii assessed as inhibition of bacterial growth; assay type: functional, organism-based
Acinetobacter baumannii [3] = test: Antibacterial activity against recombinant OM pore producing Acinetobacter baumannii assessed as inhibition of bacterial growth; assay type: functional, organism-based
Acinetobacter baumannii [4] = test: Antibacterial activity against wild type Acinetobacter baumannii assessed as inhibition of bacterial growth; assay type: functional, organism-based
Escherichia coli [5] = test: Antibacterial activity against wild type Escherichia coli assessed as inhibition of bacterial growth; assay type: functional, organism-based
Escherichia coli [6] = test: Antibacterial activity against recombinant OM pore producing Escherichia coli assessed as inhibition of bacterial growth; assay type: functional, organism-based
Escherichia coli [7] = test: Antibacterial activity against efflux pump lacking Escherichia coli assessed as inhibition of bacterial growth; assay type: functional, organism-based
Escherichia coli [8] = test: Antibacterial activity against efflux pump lacking/recombinant OM pore producing Escherichia coli assessed as inhibition of bacterial growth; assay type: functional, organism-based
Pseudomonas aeruginosa [9] = test: Antibacterial activity against wild type Pseudomonas aeruginosa assessed as inhibition of bacterial growth; assay type: functional, organism-based
Pseudomonas aeruginosa [10] = test: Antibacterial activity against recombinant OM pore producing Pseudomonas aeruginosa assessed as inhibition of bacterial growth; assay type: functional, organism-based
Pseudomonas aeruginosa [11] = test: Antibacterial activity against efflux pump lacking Pseudomonas aeruginosa assessed as inhibition of bacterial growth; assay type: functional, organism-based
Pseudomonas aeruginosa [12] = test: Antibacterial activity against efflux pump lacking/recombinant OM pore producing Pseudomonas aeruginosa assessed as inhibition of bacterial growth; assay type: functional, organism-based
Acinetobacter baumannii [13] = test: Antibacterial activity against efflux pump lacking/recombinant OM pore producing Acinetobacter baumannii incubated for 24 hrs by twofold serial dilution method; assay type: functional
How it was run: (§1)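 MICs by twofold serial dilution in 96-well plates from 10 mM DMSO stocks. Cultures grown in the indicated media; for E. coli, A. baumannii and P. aeruginosa, inducers were 0.1% arabinose, 1% arabinose and 0.1 mM IPTG respectively.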

Escherichia coli [14] = test: Antibacterial activity against efflux pump lacking/recombinant OM pore producing Escherichia coli incubated for 24 hrs by twofold serial dilution method; assay type: functional
How it was run: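 E. coli efflux-knockout/hyperporinated strain grown in M9 medium with 50 mM MOPS (pH 7.2) and 0.2% xylose. OM pore induced with 0.1% arabinose. Compounds come from 10 mM DMSO stocks and are twofold serially diluted in 96-well plates.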

Pseudomonas aeruginosa [15] = test: Antibacterial activity against efflux pump lacking/recombinant OM pore producing Pseudomonas aeruginosa incubated for 24 hrs by twofold serial dilution method; assay type: functional; how it was run: as §1
Escherichia coli [16] = test: Antibacterial activity against Escherichia coli SQ110 DTC G2032A incubated for 24 hrs by twofold serial dilution method; assay type: functional
How it was run: (§2)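 E. coli SQDTC (TolC-deficient, single rRNA operon) carrying LZD-resistant 23S rRNA substitutions. Compounds come from 10 mM DMSO stocks and are twofold serially diluted in 96-well plates.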

Staphylococcus aureus = test: Antibacterial activity against Staphylococcus aureus ATCC 25923 incubated for 24 hrs by twofold serial dilution method; assay type: functional; how it was run: as §1
Escherichia coli [17] = test: Antibacterial activity against Escherichia coli SQ110 DTC incubated for 24 hrs by twofold serial dilution method; assay type: functional; how it was run: as §1
Escherichia coli [18] = test: Antibacterial activity against Escherichia coli SQ110 incubated for 24 hrs by twofold serial dilution method; assay type: functional; how it was run: as §1
Escherichia coli [19] = test: Antibacterial activity against Escherichia coli SQ110 DTC C2610A incubated for 24 hrs by twofold serial dilution method; assay type: functional; how it was run: as §2

SMILES	IC50 (Acinetobacter baumannii [1]) [µM]	IC50 (Acinetobacter baumannii [2]) [µM]	IC50 (Acinetobacter baumannii [3]) [µM]	IC50 (Acinetobacter baumannii [4]) [µM]	IC50 (Escherichia coli [5]) [µM]	IC50 (Escherichia coli [6]) [µM]	IC50 (Escherichia coli [7]) [µM]	IC50 (Escherichia coli [8]) [µM]	IC50 (Pseudomonas aeruginosa [9]) [µM]	IC50 (Pseudomonas aeruginosa [10]) [µM]	IC50 (Pseudomonas aeruginosa [11]) [µM]	IC50 (Pseudomonas aeruginosa [12]) [µM]	MIC (Acinetobacter baumannii [13]) [µM]	MIC (Escherichia coli [14]) [µM]	MIC (Pseudomonas aeruginosa [15]) [µM]	MIC (Escherichia coli [16]) [µM]	MIC (Staphylococcus aureus) [µM]	MIC (Escherichia coli [17]) [µM]	MIC (Escherichia coli [18]) [µM]	MIC (Escherichia coli [19]) [µM]
O=C1O[C@@H](CO)CN1c1ccc(-c2ccc(OC(F)(F)F)cc2)c(F)c1	16.3	6.4	25.6	> 100	> 100	76.9	17.2	18.8	> 100	> 100	18.6	3.1	25	> 100	> 100	> 100	6.25 (≈ 2.32 µg/mL)	100 (≈ 37.1 µg/mL)	> 100	> 100
C[n+]1cccc(-c2ccc(-c3ccc(N4C[C@H](CO)OC4=O)cc3F)cc2)c1	29.7	12.6	13.9	> 100	98.4	7.8	1.2	2.1	> 100	28.1	29.7	18.1	25	25	25	50	12.5	12.5	> 100	25
CC[n+]1ccc(-c2ccc(N3C[C@H](CO)OC3=O)cc2F)cc1	> 100	38.5	> 100	> 100	43.8	36	13.7	15.9	> 100	> 100	57.4	42.3								
CC(C(=O)NCC#Cc1ccc(N2C[C@H](CO)OC2=O)cc1F)N1CCN(C(=O)OC(C)(C)C)CC1 (some centres undefined)	> 100	> 100	> 100	> 100	> 100	> 100	50.9	62.6	> 100	> 100	> 100	> 100								
O=C1O[C@@H](CO)CN1c1ccc(-c2ccc(O)cc2)c(F)c1	8.4	7.3	12.9	> 100	> 100	22.1	2	2.3	> 100	27.7	8.4	5.8								
NCC#Cc1ccc(N2C[C@H](CO)OC2=O)cc1F	> 100	> 100	> 100	> 100	> 100	> 100	> 100	> 100	> 100	> 100	> 100	> 100								
CC(O)c1ccc(OCC#Cc2ccc(N3C[C@H](CO)OC3=O)cc2F)cc1 (some centres undefined)	61.9	34.7	> 100	> 100	62.4	24.7	30.2	13.5	> 100	> 100	> 100	91.3								
O=C1O[C@@H](CO)CN1c1ccc(-c2ccc3cnccc3c2)c(F)c1	5.6	5.6	> 100	> 100	> 100	> 100	> 100	> 100	> 100	> 100	67.7	37.9								
O=C1O[C@@H](CO)CN1c1ccc(-c2ccccn2)c(F)c1	> 100	> 100	> 100	> 100	> 100	> 100	76.8	79.6	> 100	> 100	64.2	47.4								
CC(C)(C)OC(=O)N(CC#Cc1ccc(N2C[C@H](CO)OC2=O)cc1F)CC(=O)O	> 100	> 100	> 100	> 100	> 100	> 100	> 100	> 100	> 100	> 100	> 100	> 100								
COCC#Cc1ccc(N2C[C@H](CO)OC2=O)cc1F	> 100	> 100	> 100	> 100	74.9	36.3	80.3	44	> 100	> 100	> 100	> 100								
CC(C)(C)Oc1cc(-c2ccc(N3C[C@H](CO)OC3=O)cc2F)cnc1C#N	> 100	> 100	> 100	> 100	> 100	> 100	> 100	> 100	> 100	> 100	> 100	> 100								
O=C1O[C@@H](CO)CN1c1ccc(-c2ccc(F)cc2)c(F)c1	8.8	9.7	89.8	> 100	89.1	22.8	4.3	2.3	> 100	89.8	8.8	2.2								
CNC(=O)NCC#Cc1ccc(N2C[C@H](CO)OC2=O)cc1F	> 100	> 100	> 100	> 100	> 100	> 100	> 100	11.2	> 100	> 100	> 100	> 100								
